A short description of data set [1]: melting temperature; fluorescence melt of hairpins on a sequencing array, two-state fit, raised by 9.35 °C to match UV melts. Conditions: sodium 0.088 M. The gist of the method: (§1)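 Two-state fits, bootstrapped, provided melting temperature and folding enthalpy from Cy3 fluorescence normalised to pre-quench Cy3 and to control constructs. Library hairpins with annealed Cy3 and quencher oligos were imaged on a sequenced MiSeq flow cell in 50 mM Na-HEPES pH 8.0, 25 mM NaCl, at 2.5 °C intervals up to 60 °C. Four replicates were combined with inverse-variance weighting. A 9.35 °C upward shift was applied to fitted temperatures to match UV melts.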

Data set [2] can be described thus: folding enthalpy; higher = less favourable; fluorescence melt of hairpins on a sequencing array, two-state fit. Conditions: sodium 0.088 M. The gist of the method:
as §1

GACTGTGGAAACACAGTC (((((((....))))))): the Tm in data set [1] is 66.5 °C. The folding enthalpy in data set [2] is -37.5 kcal/mol.

Consider GACTGTGGAAACATAGTC ((((.((....)).)))), for which the Tm in data set [1] is 45.2 °C. For the same sequence, the folding enthalpy in data set [2] is -28.5 kcal/mol.

Take GACTTAACGAAAGTTGTC (((..(((....)))))): the Tm in data set [1] amounted to 32.2 °C. Further, the folding enthalpy in data set [2] was -16.8 kcal/mol.

Take GACTTACCGAAAGGTGTC (((..(((....)))))): the Tm in data set [1] amounted to 36.3 °C. The folding enthalpy in data set [2] is -16.4 kcal/mol.

With GACTTACGAAAGTACGTC (((.(((....))).))), the Tm in data set [1] was 44.3 °C. Further, the folding enthalpy in data set [2] was -33.2 kcal/mol.

Consider GACTTAGAAATAAGTC ((((((....)))))), for which the Tm in data set [1] stood at 43.8 °C. The folding enthalpy in data set [2] is -30 kcal/mol.

In the case of GACTTAGGAAACTAAGTC (((((((....))))))), in data set [1], the Tm turned out to be 53.8 °C. Moreover, the folding enthalpy in data set [2] was -37.3 kcal/mol.

With GACTTAGGAAACTAGGTC (((.(((....))).))), the Tm in data set [1] was 36.8 °C. Further, the folding enthalpy in data set [2] is -32.1 kcal/mol.

GACTTAGGAAACTGAGTC ((((.((....)).)))): the Tm in data set [1] was found to be 41.2 °C. Also, the folding enthalpy in data set [2] is -36.1 kcal/mol.

Turning to GACTTCCCGAAAGGGGTC (((..(((....)))))), the Tm in data set [1] was 34 °C. Further, the folding enthalpy in data set [2] was -10.5 kcal/mol.

As to GACTTCGGAAACGAGGTC (((.(((....))).))), in data set [1], the Tm amounted to 49.9 °C. Also, in data set [2], the folding enthalpy is -35.9 kcal/mol.

For the sequence GACTTGCGAAAGCAGTC (((.(((....)))))), the Tm in data set [1] was 51.9 °C. Besides, in data set [2], the folding enthalpy is -17.4 kcal/mol.

On to GACTTGCGAAAGCATGTC (((.(((....))).))), for which the Tm in data set [1] was determined as 55.8 °C. Further, the folding enthalpy in data set [2] is -25.2 kcal/mol.

Consider GACTTGGCGAAAGCCGTC (((..(((....)))))), for which, in data set [1], the Tm was 48.4 °C. Further, the folding enthalpy in data set [2] is -7.4 kcal/mol.

For the sequence GACTTGGGAAACCGAGTC ((((.((....)).)))), in data set [1], the Tm came out at 49.5 °C. Also, the folding enthalpy in data set [2] is -45.3 kcal/mol.

Take GACTTTGGAAACAAAGTC (((((((....))))))): in data set [1], the Tm came to 57.8 °C. Besides, the folding enthalpy in data set [2] was -44.5 kcal/mol.

On to GAGAAAGAAATTTCTC ((((((....)))))), for which the Tm in data set [1] turned out to be 36.4 °C. The folding enthalpy in data set [2] is -18.8 kcal/mol.

With GAGAAAGGAAACTTTCTC (((((((....))))))), in data set [1], the Tm was 50.8 °C. The folding enthalpy in data set [2] was -39.2 kcal/mol.

Regarding GAGAACGAAAGTTAGCTC ((((((....)))..))), in data set [1], the Tm came to 24.5 °C. In data set [2], the folding enthalpy was -10 kcal/mol.

As to GAGAACGAAAGTTCACTC ((((((....)))..))), the Tm in data set [1] came to 44.3 °C. The folding enthalpy in data set [2] was -17.2 kcal/mol.

For GAGAAGGGAAACCTTCCC (.(((((....))))).), the Tm in data set [1] was 34.6 °C. Also, the folding enthalpy in data set [2] was -15.9 kcal/mol.

GAGAAGGGAAACTTTCTC (((((.(....).))))): the Tm in data set [1] is 31.8 °C. The folding enthalpy in data set [2] is -22.7 kcal/mol.

Take GAGAATGGAAACATTTTC ((.((((....)))).)): in data set [1], the Tm was 29.4 °C. Further, the folding enthalpy in data set [2] is -14.8 kcal/mol.

GAGACCCCGAAAGGGCTC (((..(((....)))))): in data set [1], the Tm was found to be 47.2 °C. For the same sequence, the folding enthalpy in data set [2] is -22.6 kcal/mol.

On to GAGACCGAAAGGTACTC ((((((....))).))), for which the Tm in data set [1] came out at 43.3 °C. Also, the folding enthalpy in data set [2] was -17.5 kcal/mol.

Consider GAGACCGAAAGGTGGCTC ((((((....)))..))), for which the Tm in data set [1] amounted to 43.4 °C. Besides, the folding enthalpy in data set [2] is -19.2 kcal/mol.

As to GAGACCGCGAAAGCGCTC (((..(((....)))))), the Tm in data set [1] worked out at 26.6 °C. In data set [2], the folding enthalpy is -7.65 kcal/mol.

For GAGACCGGAAACAGTCTC (((((.(....).))))), the Tm in data set [1] stood at 40.4 °C. Besides, the folding enthalpy in data set [2] is -27.5 kcal/mol.

With GAGACGACGAAAGTCCTC (((..(((....)))))), the Tm in data set [1] came out at 26.8 °C. Moreover, the folding enthalpy in data set [2] was -16.7 kcal/mol.

As for GAGACGCGAAAGCGACTC (((.(((....))).))), in data set [1], the Tm was 66.4 °C. Besides, the folding enthalpy in data set [2] is -24.9 kcal/mol.

In the case of GAGACGCGAAAGCGCCTC (((.(((....))).))), the Tm in data set [1] was determined as 58.7 °C. In data set [2], the folding enthalpy was -30.3 kcal/mol.

For the sequence GAGACGGGAAACCGTTTC ((.((((....)))).)), the Tm in data set [1] was found to be 45.8 °C. The folding enthalpy in data set [2] was -23.4 kcal/mol.

GAGACTGCGAAAGCACTC (((..(((....)))))): in data set [1], the Tm is 26.7 °C. Further, in data set [2], the folding enthalpy was -9.86 kcal/mol.

Take GAGACTGGAAACAGTCCC (.(((((....))))).): in data set [1], the Tm turned out to be 44.9 °C. Moreover, the folding enthalpy in data set [2] is -11 kcal/mol.

Take GAGAGAACGAAAGTTCTC (((..(((....)))))): in data set [1], the Tm stood at 52.5 °C. The folding enthalpy in data set [2] was -14.7 kcal/mol.

For GAGAGACGAAAGTCCCTC (((.(((....))).))), the Tm in data set [1] was 44.9 °C. For the same sequence, in data set [2], the folding enthalpy is -25.8 kcal/mol.

The record behind these values is the array DNA melting data of Ke et al. (doi:10.1101/2024.01.08.574731).
